Experimental data published in ChEMBL document CHEMBL4376826 (J Med Chem, 2020).
Values after ≈ are worked out from the molar mass of the structure shown.

Columns and labels:
[1] = Protein binding in mouse plasma assessed as bound fraction; type: ADME, cell-free
Procedure, shortened: (§1)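 Binding measured in 100% plasma; reported as fraction bound.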

[2] = Half life in human liver S9 fraction; type: ADME, subcellular
Procedure, shortened: (§2)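 Metabolic stability of the dihydrodiols measured in vitro with mouse and human liver S9 fractions and with mouse and human hepatocytes; half-life from substrate depletion.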

[3] = Intrinsic clearance in mouse liver S9 fraction; type: ADME, subcellular; settings: read-out: CLH
[4] = Inhibition of adenosine transporter (unknown origin) at 10 uM; type: ADME; settings: human
[5] = Intrinsic clearance in mouse hepatocytes; type: ADME, cell-based, Hepatocyte
[6] = Drug level in beta-naphthoflavone/phenobarbital-induced rat liver S9 fraction treated with 100 ug/ml Ezutromid-1 assessed as compound formation in presence of NADPH measured after 4 hrs by UV-Vis spectroscopy; type: ADME, subcellular; settings: s9, 4 h
[7] = target: T1, Amine oxidase [flavin-containing] B (Homo sapiens, UniProt P27338); test: Inhibition of monoamino oxidase B (unknown origin) at 10 uM
T1 sequence (P27338 whole entry): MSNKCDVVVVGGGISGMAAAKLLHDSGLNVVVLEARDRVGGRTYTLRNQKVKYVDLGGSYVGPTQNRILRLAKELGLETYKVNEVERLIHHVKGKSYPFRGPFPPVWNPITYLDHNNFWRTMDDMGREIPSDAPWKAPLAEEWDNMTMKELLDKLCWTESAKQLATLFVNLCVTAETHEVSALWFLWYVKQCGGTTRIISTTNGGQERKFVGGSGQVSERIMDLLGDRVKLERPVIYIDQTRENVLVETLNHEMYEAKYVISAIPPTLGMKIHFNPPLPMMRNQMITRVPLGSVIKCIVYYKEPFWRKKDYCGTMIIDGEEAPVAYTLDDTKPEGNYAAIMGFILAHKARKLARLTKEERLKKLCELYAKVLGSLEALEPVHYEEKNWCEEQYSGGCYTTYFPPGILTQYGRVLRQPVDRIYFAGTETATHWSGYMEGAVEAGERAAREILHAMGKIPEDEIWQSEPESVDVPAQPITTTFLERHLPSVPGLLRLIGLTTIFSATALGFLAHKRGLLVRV

[8] = Intrinsic clearance in human hepatocytes; type: ADME, cell-based, Hepatocyte
[9] = Half life in mouse hepatocytes; type: ADME, cell-based, Hepatocyte; procedure, shortened: as §2
[10] = Retention time in beta-naphthoflavone/phenobarbital-induced rat liver S9 fraction at 100 ug/ml in presence of NADPH measured after 4 hrs by UV-Vis spectroscopy; type: ADME, subcellular; settings: s9, 4 h
[11] = Retention time in beta-naphthoflavone/phenobarbital-induced rat liver S9 fraction at 100 ug/ml in presence of NADPH by LC-MS/MS analysis; type: ADME, subcellular
[12] = target: T1, Amine oxidase [flavin-containing] B; test: Inhibition of monoamino oxidase B (unknown origin)
UGT1A3 = UGT1A3 (Homo sapiens, UniProt P35503); test: Inhibition of human UGT1A3 assessed as residual enzyme activity at 10 uM relative to control; type: ADME; settings: read-out: Activity
[13] = Lipophilicity, logD of the compound at pH 7.4; type: physicochemical; settings: buffer
[14] = Kinetic aqueous solubility of the compound; type: physicochemical; settings: buffer; read-out: Kinetic_solubility
[15] = system: UDP-glucuronosyltransferases (UGTs); test: Drug metabolism assessed as human UGT-mediated metabolism by measuring intrinsic clearance; type: ADME, protein assay
[16] = Intrinsic clearance in human liver S9 fraction; type: ADME, subcellular; settings: read-out: CLH
[17] = Permeability at pH 7.4 by PAMPA; type: ADME; settings: read-out: permeability
[18] = target: UDP-glucuronosyltransferase 1A4 (Homo sapiens, UniProt P22310); test: Drug metabolism assessed as human UGT1A4-mediated metabolism by measuring intrinsic clearance; type: ADME; settings: recombinant enzyme
[19] = Half life in mouse liver S9 fraction; type: ADME, subcellular; procedure, shortened: as §2
UGT1A9 = UGT1A9 (Homo sapiens, UniProt O60656); test: Inhibition of human UGT1A9 assessed as residual enzyme activity at 10 uM relative to control; type: ADME; settings: read-out: Activity
[20] = target: Solute carrier organic anion transporter family member 1B1 (Homo sapiens, UniProt Q9Y6L6); test: Inhibition of OATP1B1 (unknown origin); type: ADME
[21] = Inhibition of adenosine transporter (unknown origin); type: ADME, Homo sapiens
[22] = Half life in human hepatocytes; type: ADME, cell-based, Hepatocyte; procedure, shortened: as §2
[23] = target: Multidrug and toxin extrusion protein 1 (Homo sapiens, UniProt Q96FL8); test: Inhibition of MATE1 (unknown origin); type: ADME
[24] = target: Broad substrate specificity ATP-binding cassette transporter ABCG2 (Homo sapiens, UniProt Q9UNQ0); test: Inhibition of BCRP (unknown origin); type: ADME
[25] = Protein binding in human plasma assessed as bound fraction; type: ADME, cell-free; settings: read-out: PPB (converted); procedure, shortened: as §1
[26] = target: Solute carrier organic anion transporter family member 1B3 (Homo sapiens, UniProt Q9NPD5); test: Inhibition of OATP1B3 (unknown origin); type: ADME
[27] = Retention time in human plasma by LC-MS/MS analysis; type: ADME, cell-free
UGT1A4 = UGT1A4 (Homo sapiens, UniProt P22310); test: Inhibition of human UGT1A4 assessed as residual enzyme activity at 10 uM relative to control; type: ADME; settings: read-out: Activity
UGT1A4, sequence (P22310 whole entry): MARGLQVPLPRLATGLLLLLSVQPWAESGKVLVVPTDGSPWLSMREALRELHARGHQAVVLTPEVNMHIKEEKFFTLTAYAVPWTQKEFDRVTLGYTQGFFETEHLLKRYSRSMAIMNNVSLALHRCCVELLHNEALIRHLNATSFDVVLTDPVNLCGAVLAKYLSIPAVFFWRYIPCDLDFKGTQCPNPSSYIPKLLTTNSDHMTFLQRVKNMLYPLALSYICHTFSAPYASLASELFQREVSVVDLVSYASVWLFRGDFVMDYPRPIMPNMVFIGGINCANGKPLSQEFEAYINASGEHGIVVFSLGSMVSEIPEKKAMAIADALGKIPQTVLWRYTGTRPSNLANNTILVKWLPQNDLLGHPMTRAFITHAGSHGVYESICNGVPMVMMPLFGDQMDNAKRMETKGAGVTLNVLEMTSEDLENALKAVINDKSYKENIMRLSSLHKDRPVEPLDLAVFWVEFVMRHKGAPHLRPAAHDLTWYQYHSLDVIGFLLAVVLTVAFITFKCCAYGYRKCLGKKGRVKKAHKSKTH

UGT1A9, sequence (O60656 whole entry): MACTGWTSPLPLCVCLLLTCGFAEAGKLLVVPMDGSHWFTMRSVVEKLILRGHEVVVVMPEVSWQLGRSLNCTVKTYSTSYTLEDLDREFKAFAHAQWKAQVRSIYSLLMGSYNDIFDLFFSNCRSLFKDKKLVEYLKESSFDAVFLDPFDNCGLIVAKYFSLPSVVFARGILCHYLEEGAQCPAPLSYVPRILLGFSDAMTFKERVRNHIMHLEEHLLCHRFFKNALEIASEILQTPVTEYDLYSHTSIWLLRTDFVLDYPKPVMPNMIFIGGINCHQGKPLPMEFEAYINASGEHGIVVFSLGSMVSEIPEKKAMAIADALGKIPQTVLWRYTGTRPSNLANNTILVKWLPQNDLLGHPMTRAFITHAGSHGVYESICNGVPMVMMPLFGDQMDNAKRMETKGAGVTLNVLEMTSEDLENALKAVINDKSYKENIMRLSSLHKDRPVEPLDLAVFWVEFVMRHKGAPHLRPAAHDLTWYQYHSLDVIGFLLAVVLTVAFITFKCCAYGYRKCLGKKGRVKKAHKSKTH
Solute carrier organic anion transporter family member 1B1, sequence (Q9Y6L6 whole entry): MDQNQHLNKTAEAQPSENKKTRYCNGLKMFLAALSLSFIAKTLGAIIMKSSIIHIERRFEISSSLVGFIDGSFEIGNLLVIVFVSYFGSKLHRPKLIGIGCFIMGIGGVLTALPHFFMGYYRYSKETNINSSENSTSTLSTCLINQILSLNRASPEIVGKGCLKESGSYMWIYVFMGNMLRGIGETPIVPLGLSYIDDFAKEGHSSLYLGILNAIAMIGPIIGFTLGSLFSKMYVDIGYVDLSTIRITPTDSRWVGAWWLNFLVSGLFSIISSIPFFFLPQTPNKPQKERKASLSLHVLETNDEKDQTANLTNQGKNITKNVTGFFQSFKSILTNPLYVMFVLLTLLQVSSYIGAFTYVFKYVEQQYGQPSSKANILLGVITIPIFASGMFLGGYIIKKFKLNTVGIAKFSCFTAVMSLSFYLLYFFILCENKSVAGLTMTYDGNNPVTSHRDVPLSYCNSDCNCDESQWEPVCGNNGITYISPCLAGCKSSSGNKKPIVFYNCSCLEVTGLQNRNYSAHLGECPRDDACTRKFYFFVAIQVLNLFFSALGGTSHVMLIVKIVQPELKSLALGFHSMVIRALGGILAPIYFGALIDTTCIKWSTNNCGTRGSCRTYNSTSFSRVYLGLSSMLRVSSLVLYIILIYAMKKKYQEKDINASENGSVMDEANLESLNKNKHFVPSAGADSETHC
Broad substrate specificity ATP-binding cassette transporter ABCG2, sequence (Q9UNQ0 whole entry): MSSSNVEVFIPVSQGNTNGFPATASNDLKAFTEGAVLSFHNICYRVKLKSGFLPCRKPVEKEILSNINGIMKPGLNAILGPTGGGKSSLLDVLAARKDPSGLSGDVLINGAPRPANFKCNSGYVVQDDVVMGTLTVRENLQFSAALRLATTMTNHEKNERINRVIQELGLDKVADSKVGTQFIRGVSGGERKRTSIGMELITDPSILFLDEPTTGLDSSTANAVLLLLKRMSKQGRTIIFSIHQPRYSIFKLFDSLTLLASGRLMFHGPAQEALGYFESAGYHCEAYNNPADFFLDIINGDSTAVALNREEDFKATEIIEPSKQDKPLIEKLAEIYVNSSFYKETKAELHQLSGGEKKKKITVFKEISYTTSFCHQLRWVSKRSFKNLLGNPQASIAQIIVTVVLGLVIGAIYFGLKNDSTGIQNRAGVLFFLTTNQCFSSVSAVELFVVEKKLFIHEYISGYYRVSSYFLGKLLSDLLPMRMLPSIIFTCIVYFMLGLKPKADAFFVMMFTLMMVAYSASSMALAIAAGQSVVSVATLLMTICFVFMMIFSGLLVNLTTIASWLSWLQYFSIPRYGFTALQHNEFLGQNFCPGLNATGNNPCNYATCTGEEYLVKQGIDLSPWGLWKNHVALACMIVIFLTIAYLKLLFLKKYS
UGT1A3, sequence (P35503 whole entry): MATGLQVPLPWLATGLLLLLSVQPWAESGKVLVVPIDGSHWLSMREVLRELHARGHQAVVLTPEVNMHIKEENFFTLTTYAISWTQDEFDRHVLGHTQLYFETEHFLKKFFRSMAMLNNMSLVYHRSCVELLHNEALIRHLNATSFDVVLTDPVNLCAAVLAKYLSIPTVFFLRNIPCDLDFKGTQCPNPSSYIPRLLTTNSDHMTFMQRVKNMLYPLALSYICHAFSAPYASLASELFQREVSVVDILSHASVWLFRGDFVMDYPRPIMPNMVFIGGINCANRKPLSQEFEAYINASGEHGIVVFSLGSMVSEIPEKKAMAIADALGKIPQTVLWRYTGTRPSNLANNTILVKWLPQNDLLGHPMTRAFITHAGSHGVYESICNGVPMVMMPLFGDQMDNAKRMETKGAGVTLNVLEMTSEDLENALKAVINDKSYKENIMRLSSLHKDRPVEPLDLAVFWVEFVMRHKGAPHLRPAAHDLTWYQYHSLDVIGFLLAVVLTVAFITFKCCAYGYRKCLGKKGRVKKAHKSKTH
UDP-glucuronosyltransferase 1A4, sequence (P22310 whole entry): as the sequence (P22310 whole entry) above
Solute carrier organic anion transporter family member 1B3, sequence (Q9NPD5 whole entry): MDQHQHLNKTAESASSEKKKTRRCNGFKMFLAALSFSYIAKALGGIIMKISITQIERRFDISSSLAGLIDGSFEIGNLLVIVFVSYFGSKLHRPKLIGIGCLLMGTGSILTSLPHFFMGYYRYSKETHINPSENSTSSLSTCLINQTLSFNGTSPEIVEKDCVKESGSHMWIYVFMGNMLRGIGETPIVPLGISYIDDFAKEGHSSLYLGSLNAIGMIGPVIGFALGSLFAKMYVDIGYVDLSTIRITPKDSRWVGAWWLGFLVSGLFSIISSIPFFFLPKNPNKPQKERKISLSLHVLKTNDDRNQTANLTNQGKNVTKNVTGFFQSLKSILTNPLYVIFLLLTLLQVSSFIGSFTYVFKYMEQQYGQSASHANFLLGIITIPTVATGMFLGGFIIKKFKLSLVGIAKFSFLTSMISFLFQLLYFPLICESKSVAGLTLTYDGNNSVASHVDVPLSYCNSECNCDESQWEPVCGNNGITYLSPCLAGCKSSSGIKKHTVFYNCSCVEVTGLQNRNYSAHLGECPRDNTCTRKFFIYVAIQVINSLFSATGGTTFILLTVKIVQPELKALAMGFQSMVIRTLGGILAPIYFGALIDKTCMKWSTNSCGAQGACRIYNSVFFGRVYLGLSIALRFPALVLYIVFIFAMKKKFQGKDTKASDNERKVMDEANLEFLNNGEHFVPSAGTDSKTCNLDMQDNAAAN
Multidrug and toxin extrusion protein 1, sequence (Q96FL8 whole entry): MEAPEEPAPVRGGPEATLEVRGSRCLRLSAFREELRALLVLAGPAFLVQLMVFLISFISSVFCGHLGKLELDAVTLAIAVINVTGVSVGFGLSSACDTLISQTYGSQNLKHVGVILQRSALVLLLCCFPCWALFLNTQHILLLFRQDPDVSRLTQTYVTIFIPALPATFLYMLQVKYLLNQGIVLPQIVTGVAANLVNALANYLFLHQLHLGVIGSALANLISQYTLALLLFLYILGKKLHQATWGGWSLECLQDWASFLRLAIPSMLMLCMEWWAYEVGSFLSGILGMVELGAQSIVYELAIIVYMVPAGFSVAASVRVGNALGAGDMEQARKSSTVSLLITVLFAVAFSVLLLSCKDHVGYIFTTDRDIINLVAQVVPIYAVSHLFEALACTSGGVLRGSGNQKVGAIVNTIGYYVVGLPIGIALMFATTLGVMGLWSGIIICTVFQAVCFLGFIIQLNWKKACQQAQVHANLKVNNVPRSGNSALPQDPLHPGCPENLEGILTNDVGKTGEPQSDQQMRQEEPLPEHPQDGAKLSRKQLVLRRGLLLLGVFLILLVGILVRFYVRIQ

SMILES	half-life [2] [h]	microsomal CLint [3] [µL/min/mg]	inhibition (INH) [4]	CLH [5] [µL/min/mg]	Drug uptake [6]	inhibition (INH) [7]	CLH [8] [µL/min/mg]	half-life [9] [h]	Retention_time [11] [min]	activity at 10 µM (UGT1A3) [%]	logD [13]	solubility kinetic [14] [µM]	CL [15] [µL/min/pmol]	microsomal CLint [16] [µL/min/mg]	Papp [17] [×10⁻⁶ cm/s]	CL [18] [µL/min/pmol]	half-life [19] [h]	activity at 10 µM (UGT1A9) [%]	inhibition (INH) [20]	half-life [22] [h]	further results
CCS(=O)(=O)c1ccc2oc(-c3ccc4c(c3)C=C[C@H](O)[C@H]4O)nc2c1	> 2.3	35	Active	98	Metabolite_Detected	Active	8	0.117	8.2	62	2.04	96 (≈ 35.7 µg/mL)	< 5.8	< 10	33.3	< 2.9	0.65	12	Active	1.42	PPB [1]: Not Active; Retention time [10]: 26.7 min; IC50 [12]: 4 µM; IC50 [21]: 3.9 µM; IC50 [23]: 10 µM; inhibition (INH) [24]: Active; fraction unbound [25]: 0.363; inhibition (INH) [26]: Active; Retention_time [27]: 8.1 min
CCS(=O)(=O)c1ccc2oc(-c3ccc4c(c3)[C@@H](O)[C@H](O)C=C4)nc2c1	> 2.3	13	Not Active	5	Metabolite_Detected	Not Active	5	2.38	9	79	1.95	210 (≈ 78 µg/mL)	< 5.8	< 10	34.4	< 2.9	1.87	45	Active	2.37	fraction unbound ([1]; read-out: PPB (converted)): 0.077; activity at 10 µM (UGT1A4): 84%; inhibition (INH) [24]: Active; fraction unbound [25]: 0.128; inhibition (INH) [26]: Active; Retention_time [27]: 8.9 min
